A word on the pIC50: it is −log10 of the IC50, conventionally taken in molar units. The low end stands for a high IC50, the high end for a low IC50.

pIC50: −log10 of the molar value. Activity calls are given as the source filed them. No cut-off for these calls is given here.

Sequence of Histone-lysine N-methyltransferase 2A (Q03164 1-2718 limits assumed): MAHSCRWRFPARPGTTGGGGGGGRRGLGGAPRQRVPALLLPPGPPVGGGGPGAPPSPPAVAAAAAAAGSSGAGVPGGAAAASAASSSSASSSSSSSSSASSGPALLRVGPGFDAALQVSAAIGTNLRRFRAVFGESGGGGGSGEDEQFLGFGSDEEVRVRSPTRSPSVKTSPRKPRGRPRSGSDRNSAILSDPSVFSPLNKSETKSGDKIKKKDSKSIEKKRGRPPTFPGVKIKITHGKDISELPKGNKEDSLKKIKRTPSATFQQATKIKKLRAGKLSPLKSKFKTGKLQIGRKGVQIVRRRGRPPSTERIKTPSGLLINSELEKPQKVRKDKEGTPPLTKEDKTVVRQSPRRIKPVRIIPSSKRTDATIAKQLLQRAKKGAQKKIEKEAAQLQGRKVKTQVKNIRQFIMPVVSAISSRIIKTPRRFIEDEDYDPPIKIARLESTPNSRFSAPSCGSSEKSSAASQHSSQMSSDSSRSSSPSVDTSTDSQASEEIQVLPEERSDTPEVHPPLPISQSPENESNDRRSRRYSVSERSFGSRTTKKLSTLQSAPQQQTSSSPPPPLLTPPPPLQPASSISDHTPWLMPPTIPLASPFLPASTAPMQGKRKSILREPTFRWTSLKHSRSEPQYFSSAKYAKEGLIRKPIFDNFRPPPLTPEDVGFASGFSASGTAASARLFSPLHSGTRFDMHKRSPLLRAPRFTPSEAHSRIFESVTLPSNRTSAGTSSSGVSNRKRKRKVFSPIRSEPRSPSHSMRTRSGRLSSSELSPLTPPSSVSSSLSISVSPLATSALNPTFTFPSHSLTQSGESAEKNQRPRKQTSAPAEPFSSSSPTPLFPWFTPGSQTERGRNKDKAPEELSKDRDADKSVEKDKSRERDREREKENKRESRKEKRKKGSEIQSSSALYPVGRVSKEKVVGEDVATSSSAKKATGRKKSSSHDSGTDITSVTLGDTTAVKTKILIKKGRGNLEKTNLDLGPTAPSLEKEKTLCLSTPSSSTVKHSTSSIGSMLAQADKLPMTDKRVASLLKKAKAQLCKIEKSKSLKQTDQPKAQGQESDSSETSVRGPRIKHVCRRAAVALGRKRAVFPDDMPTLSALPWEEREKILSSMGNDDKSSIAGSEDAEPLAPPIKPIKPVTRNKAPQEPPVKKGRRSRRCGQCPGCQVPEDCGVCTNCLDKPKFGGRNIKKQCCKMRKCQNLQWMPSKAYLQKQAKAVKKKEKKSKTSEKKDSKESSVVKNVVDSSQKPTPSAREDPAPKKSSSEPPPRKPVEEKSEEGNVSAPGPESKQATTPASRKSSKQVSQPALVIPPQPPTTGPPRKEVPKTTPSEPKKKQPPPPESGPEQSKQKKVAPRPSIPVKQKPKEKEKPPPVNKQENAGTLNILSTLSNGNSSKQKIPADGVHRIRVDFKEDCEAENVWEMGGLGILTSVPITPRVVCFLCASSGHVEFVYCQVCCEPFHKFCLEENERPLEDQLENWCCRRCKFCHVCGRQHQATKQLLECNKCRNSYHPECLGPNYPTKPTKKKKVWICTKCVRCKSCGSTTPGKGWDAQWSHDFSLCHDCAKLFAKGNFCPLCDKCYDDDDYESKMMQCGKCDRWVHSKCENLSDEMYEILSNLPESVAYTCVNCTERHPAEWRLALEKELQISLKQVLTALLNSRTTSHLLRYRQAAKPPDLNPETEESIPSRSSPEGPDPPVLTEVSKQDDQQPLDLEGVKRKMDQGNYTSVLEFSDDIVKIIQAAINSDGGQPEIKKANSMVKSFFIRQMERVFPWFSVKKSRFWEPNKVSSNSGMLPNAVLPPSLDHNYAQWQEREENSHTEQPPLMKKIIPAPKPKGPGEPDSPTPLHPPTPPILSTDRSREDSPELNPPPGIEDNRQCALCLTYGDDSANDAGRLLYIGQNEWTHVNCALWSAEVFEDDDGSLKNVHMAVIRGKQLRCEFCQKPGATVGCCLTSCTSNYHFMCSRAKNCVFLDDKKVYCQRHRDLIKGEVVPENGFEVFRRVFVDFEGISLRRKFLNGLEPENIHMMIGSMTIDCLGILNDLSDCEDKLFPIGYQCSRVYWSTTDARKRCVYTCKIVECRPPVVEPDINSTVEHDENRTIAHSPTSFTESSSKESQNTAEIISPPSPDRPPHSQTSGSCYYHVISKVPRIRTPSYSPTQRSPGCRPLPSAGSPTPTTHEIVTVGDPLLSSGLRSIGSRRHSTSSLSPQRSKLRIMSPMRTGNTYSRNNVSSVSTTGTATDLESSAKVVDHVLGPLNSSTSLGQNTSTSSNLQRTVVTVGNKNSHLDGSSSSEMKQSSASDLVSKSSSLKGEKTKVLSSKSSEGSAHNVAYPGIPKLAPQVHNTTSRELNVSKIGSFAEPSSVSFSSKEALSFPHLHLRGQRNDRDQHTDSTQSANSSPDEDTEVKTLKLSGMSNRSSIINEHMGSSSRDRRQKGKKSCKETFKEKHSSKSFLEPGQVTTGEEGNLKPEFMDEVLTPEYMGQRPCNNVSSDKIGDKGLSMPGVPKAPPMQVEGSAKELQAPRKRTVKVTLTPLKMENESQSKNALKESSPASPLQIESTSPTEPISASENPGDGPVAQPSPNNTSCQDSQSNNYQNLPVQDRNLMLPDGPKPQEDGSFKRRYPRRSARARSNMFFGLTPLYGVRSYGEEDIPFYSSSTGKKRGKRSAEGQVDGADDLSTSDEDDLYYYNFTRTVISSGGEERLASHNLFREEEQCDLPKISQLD
Sequence of Histone-lysine N-methyltransferase 2A (Q03164 2719-3969 limits assumed): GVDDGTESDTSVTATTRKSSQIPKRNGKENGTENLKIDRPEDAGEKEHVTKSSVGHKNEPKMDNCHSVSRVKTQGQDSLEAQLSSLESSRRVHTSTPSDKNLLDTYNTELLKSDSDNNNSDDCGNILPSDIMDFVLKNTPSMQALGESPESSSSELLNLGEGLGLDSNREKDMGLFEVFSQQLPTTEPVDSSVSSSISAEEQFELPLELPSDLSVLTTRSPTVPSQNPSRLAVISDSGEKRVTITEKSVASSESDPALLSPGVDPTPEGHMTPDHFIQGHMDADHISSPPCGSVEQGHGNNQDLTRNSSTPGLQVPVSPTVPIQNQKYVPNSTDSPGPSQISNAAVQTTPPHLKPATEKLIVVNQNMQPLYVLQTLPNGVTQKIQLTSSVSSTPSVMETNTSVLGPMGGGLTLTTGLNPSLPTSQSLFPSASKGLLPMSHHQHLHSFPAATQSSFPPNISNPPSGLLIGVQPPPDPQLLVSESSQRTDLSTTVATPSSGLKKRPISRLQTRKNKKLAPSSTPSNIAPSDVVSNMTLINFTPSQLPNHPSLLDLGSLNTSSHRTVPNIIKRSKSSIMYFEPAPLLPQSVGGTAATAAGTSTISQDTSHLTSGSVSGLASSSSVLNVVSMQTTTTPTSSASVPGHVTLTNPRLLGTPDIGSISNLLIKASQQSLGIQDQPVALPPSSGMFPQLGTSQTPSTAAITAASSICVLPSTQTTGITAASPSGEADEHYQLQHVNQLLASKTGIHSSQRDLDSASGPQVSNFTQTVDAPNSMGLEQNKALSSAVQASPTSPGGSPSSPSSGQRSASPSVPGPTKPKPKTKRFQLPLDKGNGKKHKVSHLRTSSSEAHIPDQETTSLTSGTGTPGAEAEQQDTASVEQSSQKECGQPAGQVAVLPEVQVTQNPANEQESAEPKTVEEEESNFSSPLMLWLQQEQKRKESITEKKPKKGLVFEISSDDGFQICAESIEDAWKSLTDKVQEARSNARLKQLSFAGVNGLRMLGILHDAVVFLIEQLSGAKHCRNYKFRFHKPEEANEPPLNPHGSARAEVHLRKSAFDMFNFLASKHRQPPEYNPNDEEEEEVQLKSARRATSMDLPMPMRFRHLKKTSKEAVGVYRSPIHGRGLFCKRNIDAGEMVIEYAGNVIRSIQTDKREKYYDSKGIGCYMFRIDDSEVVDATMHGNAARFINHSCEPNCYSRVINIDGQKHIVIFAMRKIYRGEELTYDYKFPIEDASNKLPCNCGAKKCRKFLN

One experiment deals with Histone-lysine N-methyltransferase 2A (Homo sapiens, UniProt Q03164). Description: Inhibition of GST-tagged human MLL1 (1147 to 1203 residues) expressed in Escherichia coli BL21 cells incubated for 30 mins by fluorescence polarization assay. Summed up:
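Competition fluorescence polarization assay. CXXC domain protein is held at 2× its own KD. All domains are expressed and purified by the same method. Standard deviations come from three separate measurements.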
As to `C=CC(=O)N1CCC(C(=O)NS(=O)(=O)CC)(c2ccccc2)CC1`, the pIC50 is 3.94. Still for that read-out and setting: to `C=CC(=O)N1CCC(C(=O)NS(=O)(=O)c2ccc(F)cc2)(c2ccccc2)CC1` belongs 4.13; to `C=CC(=O)N1CCC(C(=O)NS(=O)(=O)c2ccc(Cl)cc2)(c2ccccc2)CC1`, 3.82. The same measure, in the same setting: to `C=CC(=O)N1CCC(C(=O)O)(c2ccc(C)cc2)CC1` belongs 3.31. The compound `C=CC(=O)N1CCC(C(=O)NS(=O)(=O)c2ccc(C)cc2)(c2ccccc2)CC1` gave a pIC50 of 3.87. The same measure, in the same setting: the result for `C=CC(=O)N1CCC(C(=O)O)(c2cccc(OCC)c2)CC1` reads 4.29. `C=CC(=O)N1CCC(C(=O)NS(=O)(=O)c2ccc(OC)cc2)(c2ccccc2)CC1` showed a pIC50 of 4.12. The same measure, in the same setting: the result for `C=CC(=O)N1CCC(C(=O)O)(c2ccc(N(C)C)cc2)CC1` reads 3.08.

A further experiment has as its system MV4-11. Briefly: Anti-proliferative activity against human MV4-11 cells harboring MLL fusion protein assessed as inhibition of cell viability upto 120 uM for 72 hrs by MTT assay. Format: functional, cell-based. Summed up: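 MV4-11 MLL-fusion leukemia cells are exposed to compound across a concentration range for 72 h. Growth is read out by MTT assay, with three replicates.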
In general terms: Tetrazolium dyes change colour on reduction, which living cells bring about.
Take `C=CC(=O)N1CCC(C(=O)OCC)(c2ccccc2)CC1`: the outcome was Active.

Values taken from ChEMBL document CHEMBL5120972, “Small-Molecule Inhibitors of the MLL1 CXXC Domain, an Epigenetic Reader of DNA Methylation” (ACS Med Chem Lett, 2022).
